Results published in ChEMBL document CHEMBL1681778, “Synthesis and biological evaluation of 2,4-diaminoquinazoline derivatives as novel heat shock protein 90 inhibitors” (Bioorg Med Chem Lett, 2011).
pIC50: −log10 of the molar value. Activity calls are given as the source filed them. No cut-off for these calls is given here.

Legend:
[1] = tested on: DU-145; experiment: Cytotoxicity against human DU145 cells at 10 uM after 2 days by MTT assay; type: functional; conditions: DU-145, 48 h
[2] = tested on: HT-29; experiment: Cytotoxicity against human HT-29 cells at 10 uM after 2 days by MTT assay; type: functional; conditions: HT-29, 48 h
[3] = Cytotoxicity against human A375P cells after 2 days by MTT assay; type: functional, cell-based; conditions: 48 h
Procedure, shortened: (§1)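 Cells grown in RPMI 1640 with 10% heat-inactivated FBS at 37 °C and 5% CO2. Seeded at 3 × 10³ cells/well, then given a range of sample concentrations in duplicate for two days. Read by MTT-type dye and solubilization/stop solution, left overnight at room temperature to dissolve formazan, with OD at 570 nm.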

[4] = tested on: HT-29; experiment: Cytotoxicity against human HT-29 cells after 2 days by MTT assay; type: functional, cell-based; conditions: HT-29, 48 h; procedure, shortened: as §1
[5] = tested on: HCT-116; experiment: Cytotoxicity against human HCT116 cells after 2 days by MTT assay; type: functional, cell-based; conditions: HCT-116, 48 h; procedure, shortened: as §1
[6] = tested on: HCT-116; experiment: Cytotoxicity against human HCT116 cells at 10 uM after 2 days by MTT assay; type: functional; conditions: HCT-116, 48 h
[7] = tested on: DU-145; experiment: Cytotoxicity against human DU145 cells after 2 days by MTT assay; type: functional, cell-based; conditions: DU-145, 48 h; procedure, shortened: as §1
[8] = Cytotoxicity against human A375P cells at 10 uM after 2 days by MTT assay; type: functional; conditions: 48 h
[9] = tested on: MCF7; experiment: Cytotoxicity against human MCF7 cells at 10 uM after 2 days by MTT assay; type: functional; conditions: MCF7, 48 h
[10] = molecular target: T1, Heat shock protein HSP90 (Homo sapiens) (UniProt P07900+P08238); experiment: Inhibition of HSP90 in human MCF7 cells assessed as reduction of Her2 protein level at 5 uM after 24 hrs by Western blotting relative to control; type: cell-based
Procedure, shortened: (§2)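 MCF-7 cells seeded at 10⁵ cells/well and grown to 60% confluency. Treated with compounds at 5 µM in 0.4% DMSO for 24 h, with DMSO alone as control. Her2 and Hsp70 levels detected by western blot.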

[11] = molecular target: T1, Heat shock protein HSP90 (Homo sapiens); experiment: Inhibition of HSP90 in human MCF7 cells assessed as induction of HSP70 expression at 5 uM after 24 hrs by Western blotting; type: cell-based; procedure, shortened: as §2
[12] = tested on: MCF7; experiment: Cytotoxicity against human MCF7 cells after 2 days by MTT assay; type: functional, cell-based; conditions: MCF7, 48 h; procedure, shortened: as §1

SMILES: CN(C)CCNc1nc(NCc2ccco2)c2ccccc2n1
- inhibition at 10 µM [1]: 20%
- inhibition at 10 µM [2]: 21.7%

SMILES: Fc1ccc2nc(NCCCN3CCOCC3)nc(NCc3ccco3)c2c1
- pIC50 [3]: 4.65
- inhibition at 10 µM [1]: 26.7%
- inhibition at 10 µM [2]: 83.1%
- pIC50 [4]: 5.03
- pIC50 [5]: 4.60
- inhibition at 10 µM [6]: 52.1%
- pIC50 [7]: < 4.00

SMILES: CN(C)CCCNc1nc(NCc2ccco2)c2ccccc2n1
- pIC50 [4]: 5.35
- pIC50 [7]: 4.29

SMILES: COc1cccc2c1C(=O)c1c(O)c3c(c(O)c1C2=O)C[C@@](O)(C(=O)CO)C[C@@H]3O[C@H]1C[C@H](N)[C@H](O)[C@H](C)O1 [DOXORUBICIN]
- pIC50 [4]: 6.09

SMILES: CCN(CC)CCNc1nc(NCc2ccco2)c2cc(F)ccc2n1
- inhibition at 10 µM [8]: 7.67%
- inhibition at 10 µM [1]: 26.6%
- inhibition at 10 µM [2]: 27.5%
- inhibition at 10 µM [6]: 26.4%

SMILES: Clc1cccc(N2CCN(CCCCNc3nc(NCc4ccco4)c4ccccc4n3)CC2)c1Cl
- pIC50 [3]: 5.43
- inhibition at 10 µM [1]: 94.3%
- inhibition at 10 µM [2]: 94.8%
- inhibition at 10 µM [9]: 95.8%
- inhibition [10]: > 50%
- inhibition [11]: Active
- pIC50 [4]: 5.47
- pIC50 [5]: 5.49
- inhibition at 10 µM [6]: 94.7%
- pIC50 [12]: 5.53
- pIC50 [7]: 5.41

SMILES: c1coc(CNc2nc(NCCCN3CCCC3)nc3ccccc23)c1
- pIC50 [3]: 4.71
- inhibition at 10 µM [1]: 40.1%
- inhibition at 10 µM [2]: 87.5%
- pIC50 [4]: 5.22
- pIC50 [5]: 4.79
- inhibition at 10 µM [6]: 67.5%
- pIC50 [7]: 4.45

SMILES: Fc1ccc2nc(NCCCCN3CCN(c4cccc(Cl)c4Cl)CC3)nc(NCc3ccco3)c2c1
- pIC50 [3]: 5.58
- inhibition at 10 µM [8]: 97.3%
- inhibition at 10 µM [1]: 95.5%
- inhibition at 10 µM [2]: 96.3%
- pIC50 [4]: 6.41
- pIC50 [5]: 6.28
- inhibition at 10 µM [6]: 97.1%
- pIC50 [7]: 6.17

SMILES: COc1ccc(Nc2nc(NCc3ccco3)c3ccccc3n2)cc1
- inhibition at 10 µM [9]: 64.5%
- pIC50 [4]: 4.91
- pIC50 [7]: 4.46

SMILES: CCCCCNc1nc(NCc2ccco2)c2ccccc2n1
- pIC50 [4]: 5.17
- pIC50 [7]: 4.94

SMILES: CCCCCNc1nc(NCc2ccco2)c2cc(F)ccc2n1
- pIC50 [3]: 5.13
- inhibition at 10 µM [1]: 83.6%
- inhibition at 10 µM [9]: 94.4%
- pIC50 [4]: 5.39
- pIC50 [5]: 5.39
- inhibition at 10 µM [6]: 94.2%
- pIC50 [7]: 5.14

SMILES: CCCCNc1nc(NCc2ccco2)c2ccccc2n1
- pIC50 [3]: 5.04
- inhibition at 10 µM [1]: 89.9%
- inhibition at 10 µM [2]: 92.3%
- inhibition at 10 µM [9]: 66.7%
- pIC50 [4]: 5.53
- pIC50 [5]: 5.26
- inhibition at 10 µM [6]: 94.8%
- pIC50 [7]: 5.30

SMILES: Cc1cccc(N2CCN(CCCCNc3nc(NCc4ccco4)c4cc(F)ccc4n3)CC2)c1C
- pIC50 [3]: 5.48
- inhibition at 10 µM [8]: 97.5%
- inhibition at 10 µM [1]: 93.4%
- inhibition at 10 µM [2]: 96.1%
- inhibition at 10 µM [9]: 97.7%
- inhibition [10]: < 50%
- inhibition [11]: Active
- pIC50 [4]: 5.74
- pIC50 [5]: 6.09
- inhibition at 10 µM [6]: 97.4%
- pIC50 [12]: 5.50
- pIC50 [7]: 5.48

SMILES: Cc1cccc(N2CCN(CCCNc3nc(NCc4ccco4)c4cc(F)ccc4n3)CC2)c1C
- pIC50 [3]: 5.55
- inhibition at 10 µM [8]: 97.6%
- inhibition at 10 µM [1]: 95.9%
- inhibition at 10 µM [2]: 96.7%
- pIC50 [4]: 5.98
- pIC50 [5]: 5.94
- inhibition at 10 µM [6]: 97.3%
- pIC50 [7]: 5.58

SMILES: c1coc(CNc2nc(NCCCCN3CCOCC3)nc3ccccc23)c1
- pIC50 [3]: 5.28
- inhibition at 10 µM [8]: 59.2%
- inhibition at 10 µM [1]: 52.3%
- inhibition at 10 µM [2]: 68.7%
- pIC50 [4]: 5.87
- pIC50 [5]: 5.68
- inhibition at 10 µM [6]: 79.8%
- pIC50 [7]: 5.20

SMILES: CCCCNc1nc(NCc2ccco2)c2cccc(F)c2n1
- pIC50 [3]: 5.58
- inhibition at 10 µM [9]: 87%
- pIC50 [5]: 5.88

SMILES: CCCCNc1nc(NCc2ccco2)c2cc(F)ccc2n1
- pIC50 [3]: 5.07
- inhibition at 10 µM [1]: 75.4%
- inhibition at 10 µM [2]: 88.1%
- pIC50 [4]: 5.52
- pIC50 [5]: 5.37
- inhibition at 10 µM [6]: 87.8%
- pIC50 [7]: 5.23

SMILES: Fc1ccc2nc(NCCCCN3CCOCC3)nc(NCc3ccco3)c2c1
- pIC50 [3]: 5.35
- inhibition at 10 µM [8]: 62%
- inhibition at 10 µM [1]: 57.6%
- inhibition at 10 µM [2]: 76.8%
- pIC50 [4]: 5.87
- pIC50 [5]: 5.67
- inhibition at 10 µM [6]: 82%
- pIC50 [7]: 5.19

SMILES: Cc1cccc(N2CCN(CCCNc3nc(NCc4ccco4)c4ccccc4n3)CC2)c1C
- pIC50 [3]: 5.52
- inhibition at 10 µM [1]: 91.5%
- inhibition at 10 µM [2]: 94%
- inhibition at 10 µM [9]: 95.9%
- inhibition [10]: < 50%
- inhibition [11]: Active
- pIC50 [4]: 6.08
- pIC50 [5]: 6.11
- inhibition at 10 µM [6]: 93.2%
- pIC50 [12]: 5.48
- pIC50 [7]: 6.03

SMILES: Cc1cccc(N2CCN(CCCCNc3nc(NCc4ccco4)c4ccccc4n3)CC2)c1C
- pIC50 [3]: 5.41
- inhibition at 10 µM [1]: 93.6%
- inhibition at 10 µM [2]: 94.2%
- inhibition at 10 µM [9]: 95.8%
- inhibition [10]: > 50%
- inhibition [11]: Active
- pIC50 [4]: 6.07
- pIC50 [5]: 6.08
- inhibition at 10 µM [6]: 94.3%
- pIC50 [12]: 5.50
- pIC50 [7]: 5.97

SMILES: Fc1ccc2nc(NCCN3CCOCC3)nc(NCc3ccco3)c2c1
- inhibition at 10 µM [8]: 28.6%
- inhibition at 10 µM [1]: 27.8%
- inhibition at 10 µM [2]: 9.68%
- inhibition at 10 µM [6]: 12.8%

SMILES: Fc1ccc2nc(NCCN3CCN(c4cccc(Cl)c4Cl)CC3)nc(NCc3ccco3)c2c1
- pIC50 [3]: 5.62
- inhibition at 10 µM [9]: 95.5%
- pIC50 [5]: 6.00

SMILES: CCN(CC)CCNc1nc(NCc2ccco2)c2ccccc2n1
- pIC50 [3]: 4.46
- inhibition at 10 µM [1]: 28.5%
- inhibition at 10 µM [2]: 75.1%
- pIC50 [4]: 4.95
- pIC50 [5]: 4.59
- inhibition at 10 µM [6]: 62.6%
- pIC50 [7]: < 4.00

SMILES: COc1ccc(Nc2nc(NCc3ccco3)c3cc(F)ccc3n2)cc1
- pIC50 [3]: 5.12
- inhibition at 10 µM [1]: 55.4%
- inhibition at 10 µM [2]: 86.2%
- pIC50 [4]: 5.36
- pIC50 [5]: 5.21
- inhibition at 10 µM [6]: 74%
- pIC50 [7]: 4.93

SMILES: c1coc(CNc2nc(NCCCN3CCOCC3)nc3ccccc23)c1
- pIC50 [4]: 4.62
- pIC50 [7]: 4.10

SMILES: Clc1cccc(N2CCN(CCCNc3nc(NCc4ccco4)c4ccccc4n3)CC2)c1Cl
- pIC50 [3]: 5.47
- inhibition at 10 µM [1]: 93.2%
- inhibition at 10 µM [2]: 94.1%
- inhibition at 10 µM [9]: 95.8%
- inhibition [10]: > 50%
- inhibition [11]: Active
- pIC50 [4]: 5.47
- pIC50 [5]: 5.47
- inhibition at 10 µM [6]: 94.5%
- pIC50 [12]: 5.53
- pIC50 [7]: 5.43

SMILES: c1coc(CNc2nc(NCCN3CCOCC3)nc3ccccc23)c1
- inhibition at 10 µM [9]: 95.8%
- pIC50 [12]: 5.67
